Drawing on ChEMBL document CHEMBL1147589, “Abeta aggregation inhibitors. Part 1: Synthesis and biological activity of phenylazo benzenesulfonamides” (Bioorg Med Chem Lett, 2004), this text covers IC50, EC50 and selectivity ratio for five compounds.

The species named for data set [1] is Rattus norvegicus. Briefly: Evaluated for neurotoxicity by inhibition of neuron viability in rat cortical neurons expressed as IC50. In kind it is functional. The procedure, abridged:
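Cortical neurons were incubated with the compound at various concentrations, and viability was measured by MTT reduction with OD at 600 nm on an ELISA reader. IC50 is the concentration inhibiting neuron viability by 50%. Values are averages of three separate experiments.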

The species named for data set [2] is Rattus norvegicus. Briefly: Effective concentration required to inhibit A-beta-40 fibril formation […]. In kind it is functional. A digest of the protocol:
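Thioflavin-T binding assay of Aβ40 aggregation. Aβ40 (25) was incubated with the compound at various concentrations in 50 mM TBS, pH 7.4, at 37 °C for 2 days. Fluorescence was read at Ex 450/Em 482 and scaled to Aβ40 alone (100%). EC50 is the concentration inhibiting aggregation by 50%. Values are averages of three separate experiments.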

Data set [3] can be described thus: Therapeutic index expressed as the ratio of IC50 to EC50. The conditions noted are these: rat; read-out: Therapeutic index. A digest of the protocol:
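Therapeutic index = IC50/EC50. IC50 is the concentration inhibiting neuron viability by 50% in the MTT reduction assay on cortical neurons. EC50 is the concentration inhibiting Aβ40 aggregation by 50% in the thioflavin-T assay (25 Aβ40, TBS pH 7.4, 37 °C, 2 days). Both were determined at various compound concentrations in three separate experiments.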

One may read the IC50 as the concentration needed to halve the response being measured. A low value points to greater potency in that assay. In general, EC50 refers to the concentration giving half of the maximal effect. A high value points to a less potent agent. On to `NS(=O)(=O)c1ccc(/N=N/c2ccc(NCS(=O)(=O)O)cc2)cc1`, for which, in data set [1], the IC50 was > 100 µM. Moreover, in data set [2], the 50% effective concentration (EC50) was determined as 77.2 µM. Moreover, the selectivity ratio in data set [3] was > 1.29.

Regarding `Nc1ccc(/N=N/c2ccc(S(N)(=O)=O)cc2)cc1`, the IC50 in data set [1] was > 100 µM. In data set [2], this compound registered an EC50 of 100 µM.

In the case of `CN(C)c1ccc(/N=N/c2ccc(S(N)(=O)=O)cc2)cc1`, in data set [1], the half-maximal inhibitory concentration (IC50) was > 100 µM. In data set [2], this compound had an EC50 of 12.9 µM. Also, in data set [3], the selectivity ratio is > 7.75.

`CSc1cc(N)ccc1/N=N/c1ccc(S(N)(=O)=O)cc1`: the IC50 in data set [1] is > 100 µM. This compound also returned an EC50 in data set [2] of 56.8 µM. Besides, the selectivity ratio in data set [3] is > 1.76.

On to `CCN(CC)CCNc1ccc(/N=N/c2ccc(S(N)(=O)=O)cc2)c2ccccc12`, for which the midpoint of inhibition in data set [1], the IC50, lay at 22.1 µM. In data set [2], this compound showed an EC50 of 15.1 µM. Moreover, the selectivity ratio in data set [3] came to 1.47.
